Laboratory results from article PMC7651632 (RSC Medicinal Chemistry, 2020).
Entries after “also recorded” stand apart in the source; their conditions may differ.

Key:
RAW 267.4 macrophages = assay: Cytotoxicity screening against RAW267.4 macrophages; format: cell-based, Mus musculus
In short: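 Only compounds retained after the axenic amastigote dose-response screen were tested. Host RAW 267.4 macrophages were used. […] Selectivity index is macrophage ED50 divided by axenic amastigote ED50.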

[1] = test system: L. mexicana amastigotes within macrophage host (RAW 267.4); assay: Infected cell assay: screening against infected macrophages; format: cell-based, Leishmania mexicana; conditions: 24 h
[2] = test system: L. mexicana axenic amastigotes; assay: Primary screen against axenic amastigotes, single concentration; format: cell-based, Leishmania mexicana; conditions: 50 μM, in duplicate, inhibition of amastigote proliferation
In short: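 Run in a 96-well format against mammalian-stage L. mexicana axenic amastigotes. Each test compound was tested at a single 50 μM in duplicate, with inhibition of amastigote proliferation as the read-out. Amphotericin B served as positive control, and plate robustness was judged by Z′ factor.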

[3] = test system: axenic L. mexicana amastigotes; assay: Secondary dose response screen against axenic amastigotes; format: cell-based, Leishmania mexicana; conditions: 50 µM to 0.21 µM, 24 h + 24 h alamarBlue, 33 °C

Question: Which “SI - selectivity index, RAW ED50/AMA ED50” value (RAW 267.4 macrophages; RAW 267.4 macrophages versus axenic L. mexicana amastigotes) does the source give for `CC1(C)CC[C@]2(C(=O)O)CC[C@]3(C)C(=CC[C@@H]4[C@@]5(C)CC[C@H](OC(=O)CCC(=O)O)[C@@](C)(COC(=O)CCC(=O)O)[C@@H]5CC[C@]43C)[C@@H]2C1` [IVL-1, hederagenin disuccinate] here?
Answer: > 43.5

Question: And the “RAW ED50 - effective dose to kill 50% of host macrophage (RAW 267.4)” value (RAW 267.4 macrophages; toxicity study, 100 µM to 0.41 µM, 24 h)?
Answer: >100 µM

Question: What about the “InMAC ED50 - effective dose to kill 50% of amastigotes within macrophage host (RAW 267.4)” value [1] of the same compound?
Answer: not active

Question: `CC1(C)CC[C@]2(C(=O)O)CC[C@]3(C)C(=CC[C@@H]4[C@@]5(C)CC[C@H](O)[C@@](C)(CO)[C@@H]5CC[C@]43C)[C@@H]2C1` [IVL-7, hederagenin] was tested. Which “% inhibition Primary screen” value [2] did it give?
Answer: < 95%

Question: How did the “% inhibition Primary screen” value [2] turn out when `CC1(C)CC[C@]2(C(=O)O)CC[C@]3(C)C(=CC[C@@H]4[C@@]5(C)CC[C@H](O)C(C)(C)[C@@H]5CC[C@]43C)[C@@H]2C1` [IVL-8, Oleanolic acid] was run?
Answer: fell below the threshold; also recorded: deselected

Question: With `CC1(C)CC[C@]2(C(=O)O)CC[C@]3(C)C(=CCC4[C@@]5(C)CC[C@H](O[C@@H]6O[C@H](CO)[C@@H](O)[C@H](O)[C@H]6O[C@@H]6O[C@H](CO)[C@@H](O)[C@H](O)[C@H]6O)[C@@](C)(CO)C5CC[C@]43C)[C@@H]2C1` (some centres unmarked) [IVL-14, hederoside F] as the compound, how does the “% inhibition Primary screen” value [2] read?
Answer: fell below the threshold; also recorded: did not reach this cut-off

Question: With `C[C@@H]1O[C@@H](O[C@H]2[C@H](O)[C@@H](O)[C@H](OC[C@H]3O[C@@H](OC(=O)[C@]45CCC(C)(C)C[C@H]4C4=CC[C@@H]6[C@@]7(C)CC[C@H](O[C@@H]8OC[C@H](O)[C@H](O)[C@H]8O)[C@@](C)(CO)[C@@H]7CC[C@@]6(C)[C@]4(C)CC5)[C@H](O)[C@@H](O)[C@@H]3O)O[C@@H]2CO)[C@H](O)[C@H](O)[C@H]1O` [IVL-15, hederacoside D] as the compound, how does the “% inhibition Primary screen” value [2] read?
Answer: inactive

Question: Which “AMA ED50 - effective dose to kill 50% of axenic L. mexicana amastigotes” value [3] does the source give for `CC1(C)CC[C@]2(CO)CC[C@]3(C)C(=CC[C@@H]4[C@@]5(C)CC[C@@H]6O[C@H]([C@H](O)[C@@H](O)[C@@H](O)CO)OC[C@@]6(C)[C@@H]5CC[C@]43C)[C@@H]2C1` [IVL-80, Anemoclemoside A2] here?
Answer: >50 µM
